Laboratory results as given in ChEMBL document CHEMBL1151307, “Effects of tannins from Geum japonicum on the catalytic activity of thrombin and factor Xa of blood coagulation cascade” (J Nat Prod, 1998).
The source made the active and inactive calls.

Key:
[1] = tested on: Plasma; test: Anticoagulant activity in rabbit plasma assessed as prothrombin time at 0.5 mM after 2 mins; assay type: functional, Oryctolagus cuniculus
In short: (§1)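 Rabbit plasma was preincubated 2 min at 37 °C with compound dissolved in 0.05 M Tris buffer plus Tris/0.1 M NaCl, pH 7.5. Clotting was triggered with thromboplastin-calcium reagent and read on a fibrometer. Clotting time is in seconds, mean ± SD (n = 3-5), with Student's t-test against control. A cut-off of >300 s was scored as no clotting.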

[2] = tested on: Plasma; test: Anticoagulant activity in rabbit plasma assessed as thrombin time at 0.5 mM after 2 mins; assay type: functional, Oryctolagus cuniculus
In short: (§2)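 Rabbit plasma, 0.05 M Tris buffer and compound in Tris were preincubated for 2 min at 37 °C. Clotting was started with bovine thrombin (3-4 NIH units/mL) and timed on a fibrometer. Clotting time is in seconds, mean ± SD (n = 3-5), with Student's t-test against control. Clotting beyond 300 s was scored as no clotting.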

[3] = biological target: T1, Prothrombin (Bos taurus, UniProt P00735); test: Inhibition of bovine thrombin by Lineweaver-Burke plot analysis
In short: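 Bovine plasma thrombin (0.19 NIH units/mL) was run in 0.05 M Tris/0.1 M NaCl, pH 7.5, at 37 °C. It was preincubated with compound for under 2 min, and the reaction was started with S-2238 at 0.6-1.7 mM. Initial rates were taken as p-nitroaniline release at 405 nm. Inhibition type and Ki came from linear-regression Lineweaver-Burk plots.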

[4] = tested on: Plasma; test: Anticoagulant activity in rabbit plasma assessed as activated partial thromboplastin time at 0.5 mM after 2 mins; assay type: functional, Oryctolagus cuniculus
In short: (§3)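 Rabbit plasma with test compound in 0.05 M Tris buffer was incubated with APTT reagent for 2 min at 37 °C. Clotting was started with 25 mM CaCl2 and timed on a fibrometer. Clotting time is in seconds, mean ± SD (n = 3-5), compared with control by Student's t-test. Clotting beyond 300 s was scored as no clotting.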

[5] = tested on: Plasma; test: Anticoagulant activity in rabbit plasma assessed as prothrombin time at 0.25 mM after 2 mins; assay type: functional, Oryctolagus cuniculus
In short: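 PT: 0.05 M Tris/0.1 M NaCl (pH 7.5), compound in Tris and rabbit plasma incubated 2 min at 37 °C. Clotting started with thromboplastin-calcium reagent and timed on a fibrometer. Values are the mean of three determinations (mean ± SD, n = 3-5). Clotting >300 s was taken as no clotting.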

[6] = tested on: Plasma; test: Anticoagulant activity in rabbit plasma assessed as prothrombin time at 0.45 mM after 2 mins; assay type: functional, Oryctolagus cuniculus
In short: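 Rabbit plasma incubated 2 min at 37 °C with compound in 0.05 M Tris buffer plus 0.05 M Tris/0.1 M NaCl (pH 7.5); clotting started with thromboplastin-calcium reagent and timed on a fibrometer at 37 °C; clotting time in seconds, cut-off >300 s; average of three separate determinations (mean ± SD, n = 3-5).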

[7] = tested on: Plasma; test: Anticoagulant activity in rabbit plasma assessed as activated partial thromboplastin time at 0.25 mM after 2 mins; assay type: functional, Oryctolagus cuniculus
In short: (§4)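 APTT: rabbit plasma with compound (dissolved in 0.05 M Tris buffer) and APTT reagent preincubated 2 min, then clotting started with 25 mM CaCl2. Clotting time was read on a fibrometer at 37 °C. Values are the mean of three separate determinations (mean ± SD, n = 3-5), with clotting >300 s recorded as no clotting.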

[8] = tested on: Plasma; test: Anticoagulant activity in rabbit plasma assessed as thrombin time at 0.25 mM after 2 mins; assay type: functional, Oryctolagus cuniculus
In short: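 TT: rabbit plasma, 0.05 M Tris and compound in Tris preincubated 2 min, then bovine thrombin (3-4 NIH units/mL) added. Clotting was timed on a fibrometer at 37 °C. Values are the mean of three determinations (mean ± SD, n = 3-5), with >300 s taken as no clotting.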

[9] = biological target: T1, Prothrombin; test: Inhibition of bovine thrombin-catalyzed hydrolysis of S-2238
In short: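 Bovine plasma thrombin (0.19 NIH units/mL solution) in 0.05 M Tris with 0.1 M NaCl (pH 7.5) was preincubated with compound for 2 min at 37 °C. S-2238 was added as a 0.66 mM solution to start the reaction. p-Nitroaniline release was followed at 405 nm over 5 min and expressed as % inhibition. IC50 is the concentration that inhibits 50% of initial activity. Mean of three experiments.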

[10] = tested on: Plasma; test: Anticoagulant activity in rabbit plasma assessed as activated partial thromboplastin time at 0.47 mM after 2 mins; assay type: functional, Oryctolagus cuniculus; in short: as §4
[11] = biological target: T1, Prothrombin; test: Inhibition of bovine thrombin-catalyzed hydrolysis of fibrinogen
In short: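 Compound at various concentrations was preincubated with thrombin (0.05 NIH units/mL solution) for 3 min at 37 °C. The reaction was started with fibrinogen (2 mg/mL solution). Clot turbidity was read at 405 nm for 5 min and velocities were taken as mOD/min. IC50 is the concentration that inhibits 50% of initial activity. Mean of three experiments.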

[12] = biological target: T2, Coagulation factor X (Homo sapiens, UniProt P00742); test: Inhibition of human factor 10a-catalyzed hydrolysis of S-2222
In short: (§5)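 Compound and 0.20 mM S-2222 were mixed in 0.05 M Tris/0.1 M NaCl, pH 8.3. Reaction was started with factor Xa (50 ng/mL) and 4-nitroanilide release was read at 405 nm over 5 min at 37 °C. IC50 is the concentration giving 50% inhibition of initial activity, mean ± SD of three experiments. Ki was determined with S-2222 at 0.04-0.20 mM.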

[13] = biological target: T2, Coagulation factor X; test: Inhibition of human factor 10a; in short: as §5
[14] = tested on: Plasma; test: Anticoagulant activity in rabbit plasma assessed as thrombin time at 0.1 mM after 2 mins; assay type: functional, Oryctolagus cuniculus; settings: in the assay text read “1 mM” for “0.1 mM”; in short: as §2
[15] = tested on: Plasma; test: Anticoagulant activity in rabbit plasma assessed as prothrombin time at 0.1 mM after 2 mins; assay type: functional, Oryctolagus cuniculus; settings: in the assay text read “1 mM” for “0.1 mM”; in short: as §1
[16] = tested on: Plasma; test: Anticoagulant activity in rabbit plasma assessed as activated partial thromboplastin time at 0.1 mM after 2 mins; assay type: functional, Oryctolagus cuniculus; settings: in the assay text read “1 mM” for “0.1 mM”; in short: as §3
[17] = biological target: Prothrombin (Bos taurus) (UniProt P00735); test: Inhibition of bovine thrombin at 200 uM by Lineweaver-Burke plot analysis
In short: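 Bovine plasma thrombin at a fixed 0.19 NIH units/mL was tested in 0.05 M Tris with 0.1 M NaCl (pH 7.5) at 37 °C, with S-2238 at 0.6 to 1.7 mM. Compound and enzyme were preincubated for under 2 min before substrate was added. Initial rates were plotted as Lineweaver-Burk plots and fitted by linear regression to give the inhibition type and Ki. Mean of three.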

[18] = tested on: Plasma; test: Anticoagulant activity in rabbit plasma assessed as thrombin time at 2 mM after 2 mins; assay type: functional, Oryctolagus cuniculus; in short: as §2
[19] = tested on: Plasma; test: Anticoagulant activity in rabbit plasma assessed as prothrombin time at 2 mM after 2 mins; assay type: functional, Oryctolagus cuniculus; in short: as §1
[20] = tested on: Plasma; test: Anticoagulant activity in rabbit plasma assessed as activated partial thromboplastin time at 2 mM after 2 mins; assay type: functional, Oryctolagus cuniculus; in short: as §3
[21] = biological target: Prothrombin (Bos taurus) (UniProt P00735); test: Inhibition of bovine thrombin upto 100 uM
In short: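 Bovine plasma thrombin (0.19 NIH units/mL) in Tris/0.1 M NaCl, pH 7.5, was preincubated 2 min at 37 °C with compound in 0.1% DMSO, which also served as vehicle control. Reaction was started with S-2238 (0.66 mM, as added) and read as the rise in A405 over 5 min. Results are percent inhibition of thrombin activity.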

[22] = tested on: Plasma; test: Anticoagulant activity in rabbit plasma assessed as thrombin time at 0.75 mM after 2 mins; assay type: functional, Oryctolagus cuniculus; in short: as §2
[23] = tested on: Plasma; test: Anticoagulant activity in rabbit plasma assessed as prothrombin time at 0.75 mM after 2 mins; assay type: functional, Oryctolagus cuniculus; in short: as §1
[24] = Toxicity in po dosed rat; assay type: organism-based; settings: in vivo
[25] = Toxicity in po dosed mouse; assay type: organism-based; settings: in vivo
[26] = tested on: Plasma; test: Anticoagulant activity in rabbit plasma assessed as activated partial thromboplastin time at 0.75 mM after 2 mins; assay type: functional, Oryctolagus cuniculus; in short: as §3

T2 sequence (P00742 41-179 limits assumed): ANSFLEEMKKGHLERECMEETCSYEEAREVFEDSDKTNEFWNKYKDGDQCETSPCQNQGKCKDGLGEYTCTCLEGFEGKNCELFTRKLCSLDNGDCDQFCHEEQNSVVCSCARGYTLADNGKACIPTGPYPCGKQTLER
T2 sequence (P00742 235-488 limits assumed): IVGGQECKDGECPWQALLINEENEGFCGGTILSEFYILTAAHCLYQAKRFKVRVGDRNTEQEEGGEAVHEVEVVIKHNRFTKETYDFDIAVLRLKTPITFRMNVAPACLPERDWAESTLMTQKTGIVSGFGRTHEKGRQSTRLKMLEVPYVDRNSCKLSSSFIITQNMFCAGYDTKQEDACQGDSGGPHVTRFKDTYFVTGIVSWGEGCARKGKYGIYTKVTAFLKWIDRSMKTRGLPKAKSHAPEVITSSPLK

Row | Ki [3] [µM] | IC50 [9] [µM] | IC50 [11] [µM] | IC50 [12] [µM] | Ki [13] [µM] | Activity [21] | SMILES | PT [1] [s] | TT [2] [s] | APTT [4] [s] | TT [14] [s] | PT [15] [s] | APTT [16] [s] | also measured
1 | 0.42 | 0.07 | 0.014 | 0.21 | 0.44 |  | O=C(OC1O[C@@H]2COC(=O)c3cc(O)c(O)c(O)c3-c3c(cc(O)c(O)c3O)C(=O)O[C@H]2[C@H](OC(=O)c2cc(O)c(O)c(O)c2)[C@H]1OC(=O)c1cc(O)c(O)c(O)c1)c1cc(O)c(O)c(O)c1 (stereo not given in full) [TELLIMAGRANDIN II] | 11.9 | 18.7 | 45.7 | >300 | >300 | >300 | 
2 | 0.98 | 0.28 | 0.059 | 0.72 | 0.45 |  | O=C1OC[C@@H](O)[C@H]([C@@H]2OC(=O)c3cc(O)c(O)c(O)c3-c3c(O)c(O)c(O)c4c3C(=O)O[C@H]2[C@@H]4O)OC(=O)c2cc(O)c(O)c(O)c2-c2c1cc(O)c(O)c2O [CASUARIIN] | 13.6 | 12.3 | 72.3 | >300 | >300 | >300 | 
3 |  | > 200 | > 200 |  |  |  | O=C1O[C@H]2[C@H](O)[C@@H](CO)OC(O)[C@@H]2OC(=O)c2cc(O)c(O)c(O)c2-c2c1cc(O)c(O)c2O (stereo not given in full) |  |  |  |  |  |  | Activity [17]: inactive; TT [18]: 9.43 s; PT [19]: 10 s; APTT [20]: 39.9 s
4 | 0.83 | 0.19 | 0.026 | 0.28 | 0.69 |  | O=C1OC[C@@H](O)[C@H]([C@@H]2OC(=O)c3cc(O)c(O)c(O)c3-c3c(O)c(O)c(O)c4c3C(=O)O[C@H]2[C@H]4O)OC(=O)c2cc(O)c(O)c(O)c2-c2c1cc(O)c(O)c2O | 13.9 | 16.2 | 31.6 | >300 | >300 | >300 | 
5 |  |  |  |  |  | inactive | COc1cc2c(c(OC)c1OC)-c1c(cc(OC)c(OC)c1OC)C(=O)O[C@H]1[C@@H]3OC(=O)c4cc(OC)c(OC)c(OC)c4-c4c(cc(OC)c(OC)c4OC)C(=O)O[C@H]3C(OC)O[C@@H]1COC2=O (stereo not given in full) |  |  |  |  |  |  | 
6 |  |  |  |  |  | inactive | O=C(OC[C@H]1O[C@@H](OC(=O)c2ccccc2)[C@H](OC(=O)c2ccccc2)[C@@H](OC(=O)c2ccccc2)[C@@H]1OC(=O)c1ccccc1)c1ccccc1 |  |  |  |  |  |  | 
7 |  |  |  |  |  | inactive | COc1cc(C(=O)OC[C@H]2O[C@@H](OC(=O)c3cc(OC)c(OC)c(OC)c3)[C@H](OC(=O)c3cc(OC)c(OC)c(OC)c3)[C@@H](OC(=O)c3cc(OC)c(OC)c(OC)c3)[C@@H]2OC(=O)c2cc(OC)c(OC)c(OC)c2)cc(OC)c1OC |  |  |  |  |  |  | 
8 |  | > 200 | > 200 |  |  |  | O=C(OC[C@H]1OC(O)[C@H](OC(=O)c2cc(O)c(O)c(O)c2)[C@@H](O)[C@@H]1O)c1cc(O)c(O)c(O)c1 (stereo not given in full) |  |  |  |  |  |  | Activity [17]: inactive; TT [18]: 10.7 s; PT [19]: 11.1 s; APTT [20]: 40.8 s

Row | SMILES | Ki [3] [µM] | IC50 [9] [µM] | IC50 [11] [µM] | IC50 [12] [µM] | Ki [13] [µM] | Activity [21] | PT [1] [s] | TT [2] [s] | APTT [4] [s] | TT [14] [s] | PT [15] [s] | APTT [16] [s] | also measured
9 | O=C(OC[C@H]1O[C@@H](OC(=O)c2cc(O)c(O)c(O)c2)[C@H](OC(=O)c2cc(O)c(O)c(O)c2)[C@@H](OC(=O)c2cc(O)c(O)c(O)c2)[C@@H]1OC(=O)c1cc(O)c(O)c(O)c1)c1cc(O)c(O)c(O)c1 [PENTAGALLOYL GLUCOSE] | 3.9 | 0.11 | 0.05 | 0.17 | 0.57 |  | > 300 | > 300 | > 300 |  |  |  | PT [5]: 13.9 s; PT [6]: >300 s; APTT [7]: 50.6 s; TT [8]: >300 s; APTT [10]: >300 s
10 | O=C1OC[C@H]2OC(O)[C@@H]3OC(=O)c4cc(O)c(O)c(O)c4-c4c(cc(O)c(O)c4O)C(=O)O[C@H]3[C@@H]2OC(=O)c2cc(O)c(O)c(O)c2-c2c1cc(O)c(O)c2O (stereo not given in full) [PEDUNCULAGIN] | 0.042 | 0.18 | 0.15 | 0.56 | 0.99 |  | 13.5 | 22.7 | 43.7 | >300 | >300 | >300 | TT [22]: 33.5 s; PT [5]: 10.2 s; PT [23]: 15.2 s; APTT [7]: 35.3 s; LD50 [24]: > 100 mg/kg; LD50 [25]: > 100 mg/kg; TT [8]: 12.6 s; APTT [26]: 60.2 s
